Laboratory results: ChEMBL document CHEMBL3232767, “Synthesis of the antiproliferative agent hippuristanol and its analogues from hydrocortisone via Hg(II)-catalyzed spiroketalization: structure-activity relationship” (J Med Chem, 2014)
The source made the active and inactive calls. No cut-off for these calls is given here.

organism: Oryctolagus cuniculus; assay: Inhibition of translation in rabbit reticulocyte lysates using SP6 RNA polymerase at 10 uM by FF/HCV/Ren reporter gene assay; type: functional
How it was run: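 Bicistronic mRNA (cap-dependent FF, HCV IRES-driven Ren as internal standard) translated in vitro at 4 ng/μL in rabbit reticulocyte lysate; compounds at 10 μM final vs 0.5% DMSO vehicle; anisomycin as control. FF and Ren luciferase read by luminometer, normalized to vehicle set at 1; duplicates averaged, error of the mean given.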

SMILES | inhibition
C[C@H]1C[C@@]2(O[C@H]3C[C@H]4[C@@H]5CC[C@H]6C[C@H](O)CC[C@]6(C)[C@H]5[C@@H](O)C[C@]4(C)[C@H]3[C@@]2(C)O)OC1(C)C | Active
C[C@H]1C[C@@]2(O[C@H]3C[C@H]4[C@@H]5CC[C@H]6C[C@H](N)CC[C@]6(C)[C@H]5[C@@H](O)C[C@]4(C)[C@H]3[C@@]2(C)O)OC1(C)C | inactive
C[C@H]1C[C@]2(O[C@H]3C[C@H]4[C@@H]5CC[C@H]6C[C@H](O)CC[C@]6(C)[C@H]5[C@@H](O)C[C@]4(C)[C@H]3[C@]2(O)CO)OC1(C)C | inactive
CC[C@@]1(O)[C@H]2[C@H](C[C@H]3[C@@H]4CC[C@H]5C[C@H](O)CC[C@]5(C)[C@H]4[C@@H](O)C[C@@]32C)O[C@@]12C[C@H](C)C(C)(C)O2 | inactive
C[C@H]1C[C@]2(O[C@H]3C[C@H]4[C@@H]5CC[C@H]6C[C@H](O)CC[C@]6(C)[C@H]5[C@@H](O)C[C@]4(C)[C@H]3C2=O)OC1(C)C | inactive
CC[C@@]1(O)[C@H]2[C@H](C[C@H]3[C@@H]4CC[C@H]5C[C@H](O)CC[C@]5(C)[C@H]4[C@@H](O)C[C@@]32C)O[C@]12C[C@H](C)C(C)(C)O2 | inactive
C[C@H]1C[C@@]2(O[C@H]3C[C@H]4[C@@H]5CC[C@H]6C[C@H](O)CC[C@]6(C)[C@H]5[C@@H](O)C[C@]4(C)[C@H]3[C@H]2O)OC1(C)C | inactive
C[C@H]1C[C@]2(O[C@H]3C[C@H]4[C@@H]5CC[C@H]6C[C@H](O)CC[C@]6(C)[C@H]5[C@@H](O)C[C@]4(C)[C@H]3[C@@]2(C)O)OC1(C)C | Active
COc1ccc(C[C@H]2NC[C@H](O)[C@H]2OC(C)=O)cc1 | Active
C[C@H]1C[C@]2(O[C@H]3C[C@H]4[C@@H]5CC[C@H]6C[C@H](O)CC[C@]6(C)[C@H]5[C@@H](O)C[C@]4(C)[C@H]3[C@H]2O)OC1(C)C | inactive
C[C@H]1C[C@@]2(O[C@H]3C[C@H]4[C@@H]5CC[C@H]6C[C@@H](O)CC[C@]6(C)[C@H]5[C@@H](O)C[C@]4(C)[C@H]3[C@@]2(C)O)OC1(C)C | inactive
